Tests used:
MCF7 = assay: Antiproliferative activity against MCF7 cells by colorimetric MTT assay; assay type: functional, cell-based; settings: Homo sapiens
In short: (§1)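 Proliferation of the human tumour lines DU145, PC-3 and MCF-7 was read out by colorimetric MTT assay. Values come from at least three independent determinations, with standard deviation below 10%.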

[1] = target: Protein farnesyltransferase (Homo sapiens, UniProt P49354+P49356); assay: Inhibition of FTase by fluorescence spectrometry technique; assay type: protein-complex assay
PC-3 = assay: Antiproliferative activity against PC3 cells by colorimetric MTT assay; assay type: functional, cell-based; settings: Homo sapiens; in short: as §1
L1210 [2] = assay: Antiproliferative activity against L1210 cells by cell numeration; settings: Mus musculus
DU-145 [3] = assay: Antiproliferative activity against DU145 cells by colorimetric MTT assay; assay type: functional, cell-based; settings: Homo sapiens; in short: as §1
L1210 [4] = assay: Antiproliferative activity against L1210 cells by cell numeration at 10 uM; settings: Mus musculus
DU-145 [5] = assay: Antiproliferative activity against DU145 cells by colorimetric MTT assay at 100 uM; assay type: functional; settings: Homo sapiens

SMILES	IC50 (MCF7) [µM]	IC50 [1] [nM]	IC50 (PC-3) [µM]	IC50 (L1210 [2]) [µM]	IC50 (DU-145 [3]) [µM]	inhibition at 10 µM (L1210 [4]) [%]	inhibition at 100 µM (DU-145 [5]) [%]
N#Cc1ccc(Cn2cncc2CN2CCN(C3c4ccccc4CCc4ccccc43)CC2)cc1	45	310	11.4	4.85	9.55	–	–
N#Cc1ccc(Cn2cncc2CN2CCCN(C3c4ccccc4N(CCCN4CCOCC4)S(=O)(=O)c4ccccc43)CC2)cc1 (centres undefined)	33	17.3	27.3	4.57	47.4	–	–
N#Cc1ccc(Cn2cncc2CN[C@H](CC(=O)N[C@@H](Cc2ccccc2)C(N)=O)Cc2ccccc2)cc1	> 100	28.5	> 100	–	> 100	41	–
CN1c2ccccc2C(N2CCCN(Cc3cncn3Cc3ccc(C#N)cc3)CC2)c2ccccc2S1(=O)=O (centres undefined)	48	44.8	50	4.76	59.8	–	–
N#Cc1ccc(Cn2cncc2CN2CCCN(C3c4ccccc4CCc4ccccc43)CC2)cc1	41	285	–	–	51.3	34	–
COC(=O)[C@H](Cc1ccccc1)N(C(=O)c1ccccc1)C1CCN(Cc2cncn2Cc2ccc(C#N)cc2)CC1	–	22	–	4.95	–	–	–
CN1c2ccccc2C(N2CCN(Cc3cncn3Cc3ccc(C#N)cc3)CC2)c2ccccc2S1(=O)=O (centres undefined)	76	45	69.4	3.9	100	–	–
CCCN1c2ccccc2C(N2CCCN(Cc3cncn3Cc3ccc(C#N)cc3)CC2)c2ccccc2S1(=O)=O (centres undefined)	–	46.5	34.1	4	–	–	38
CCCCN1c2ccccc2C(N2CCCN(Cc3cncn3Cc3ccc(C#N)cc3)CC2)c2ccccc2S1(=O)=O (centres undefined)	66	43	–	3	100	–	–
